The target in assay [1] is Glutamate NMDA receptor. The assay is described as follows: Tested for the inhibition of [3H]dizocilpine binding to N-methyl-D-aspartate (NMDA) receptor-coupled phencyclidine binding site. It counts as protein-complex assay. A digest of the protocol:
(§1)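 Rat brain membranes (Sprague–Dawley, whole brain minus cerebellum) in 5 mM Tris-HCl pH 7.4, washed by repeated 20000g spins. Incubation with 2 nM (+)-[3H]-3, 10 μM glutamate and 10 μM glycine for 90 min at 5 °C. Nonspecific binding defined with 10 μM (+)-3. Filtration, then scintillation counting.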

The target of assay [2] is T1, Glutamate NMDA receptor (Rattus norvegicus) (UniProt P35439+Q00959+Q00960+Q00961+Q62645+Q8VHN2+Q9R1M7). The assay can be described thus: Tested for the % inactivation of [3H]dizocilpine binding to NMDA receptor at 10 uM). It counts as protein-complex assay. The gist of the method: (§2)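 Thawed rat brain homogenates pretreated with isothiocyanate for 30 min at 5 °C. Washed three times with buffer containing 100 μM glutamate, 30 μM glycine and 300 μM MgCl2, which removes reversible ligand. Binding of 2 nM (+)-[3H]-3 then measured as in the reversible assay. % inactivation is versus similarly washed untreated controls. Triplicates, mean ± SEM of ≥2 experiments.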

The target in assay [3] is Mu-type opioid receptor (Rattus norvegicus, UniProt P33535). The assay can be described thus: Tested for in vitro inhibition of the displacement of [3H]FOXY from mu opioid receptor. The gist of the method:
(§3)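 Reversible and wash-resistant displacement assays used published protocols, with extra washes added to remove unreacted compound. Final radioligand levels were [3H]flunitrazepam 1 nM, (+)-[3H]pentazocine 3 nM, [3H]FOXY 2 nM, [3H]QNB 0.5 nM and [3H]mazindol 5 nM. Test compound went up to 100 μM. Runs were in triplicate, with at least two experiments. Ki came from Cheng-Prusoff.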
On the technique in general: Displacement assays read how much labelled ligand stays bound in the presence of the test substance.

The target of assay [4] is Sigma non-opioid intracellular receptor 1 (Rattus norvegicus, UniProt Q9R0C9). The assay can be described thus: Tested for in vitro inhibition of the displacement of (+)-[3H]pentazocine from sigma opioid receptor. The gist of the method:
as §3

For assay [5], the target named is GABA-A receptor; anion channel. The assay is described as follows: In vitro inhibition of [3H]flunitrazepam displacement from GABA-A receptor. Type of assay: protein-complex assay, Rattus norvegicus. A digest of the protocol:
as §3

The target in assay [6] is Sodium-dependent dopamine transporter (Rattus norvegicus) (UniProt P23977). The assay is described as follows: Tested for in vitro inhibition of the displacement of [3H]mazindol from dopamine transporter.
Chain of Sodium-dependent dopamine transporter (Rattus norvegicus) (P23977 whole entry, looked up): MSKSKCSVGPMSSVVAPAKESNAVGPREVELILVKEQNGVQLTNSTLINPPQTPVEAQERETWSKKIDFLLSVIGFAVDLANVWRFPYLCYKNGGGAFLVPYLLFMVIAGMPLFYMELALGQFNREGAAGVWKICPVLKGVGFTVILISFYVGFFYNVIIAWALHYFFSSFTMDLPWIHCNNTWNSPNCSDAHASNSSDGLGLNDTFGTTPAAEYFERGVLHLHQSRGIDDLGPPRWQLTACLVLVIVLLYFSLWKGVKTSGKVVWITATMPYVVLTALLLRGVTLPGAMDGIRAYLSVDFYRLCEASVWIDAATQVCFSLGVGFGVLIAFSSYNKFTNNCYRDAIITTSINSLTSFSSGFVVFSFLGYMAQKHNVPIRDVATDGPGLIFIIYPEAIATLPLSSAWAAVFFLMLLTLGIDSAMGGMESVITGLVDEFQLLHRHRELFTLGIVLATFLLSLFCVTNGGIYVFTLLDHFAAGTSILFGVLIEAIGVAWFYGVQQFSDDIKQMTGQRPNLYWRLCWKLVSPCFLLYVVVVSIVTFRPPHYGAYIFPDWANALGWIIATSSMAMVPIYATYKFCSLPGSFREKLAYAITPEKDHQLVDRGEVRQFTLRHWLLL
Assay [7] deals with Glutamate NMDA receptor. The assay can be described thus: Tested for in vitro inhibition of the displacement of (+)-[3H]dizocilpine from NMDA receptor. It counts as protein-complex assay. A digest of the protocol:
as §1

In assay [8] the target is Glutamate NMDA receptor. The assay can be described thus: Tested for in vitro inhibition of the displacement of [3H]1-[1-(2-thieny])cyclohexyl] peridine from NMDA receptor. Type of assay: protein-complex assay.
Assay [9] has as its target Muscarinic acetylcholine receptor. The assay can be described thus: Tested for in vitro inhibition of the displacement of [3H]quinuclidinyl benzilate muscarinic receptor. Type of assay: protein assay.
The target in assay [10] is T1, Glutamate NMDA receptor (Rattus norvegicus). The assay is described as follows: Tested for % inactivation of the displacement of [3H]1-[1-(2-thieny])cyclohexyl] peridine from NMDA receptor by 100 nM. Type of assay: protein-complex assay.
The target is the same in assay [11]. The assay is described as follows: Tested for % inactivation of the displacement of (+)-[3H]dizocilpine from NMDA receptor by 100 nM. It counts as protein-complex assay. A digest of the protocol:
as §2

The target of assay [12] is Muscarinic acetylcholine receptor. The assay can be described thus: Tested for in vitro inhibition of the displacement of [3H]QNB from CNS receptor. Type of assay: protein assay. A digest of the protocol: as §3

Bounds are passed on as bounds.

Chain of Mu-type opioid receptor (P33535 whole entry): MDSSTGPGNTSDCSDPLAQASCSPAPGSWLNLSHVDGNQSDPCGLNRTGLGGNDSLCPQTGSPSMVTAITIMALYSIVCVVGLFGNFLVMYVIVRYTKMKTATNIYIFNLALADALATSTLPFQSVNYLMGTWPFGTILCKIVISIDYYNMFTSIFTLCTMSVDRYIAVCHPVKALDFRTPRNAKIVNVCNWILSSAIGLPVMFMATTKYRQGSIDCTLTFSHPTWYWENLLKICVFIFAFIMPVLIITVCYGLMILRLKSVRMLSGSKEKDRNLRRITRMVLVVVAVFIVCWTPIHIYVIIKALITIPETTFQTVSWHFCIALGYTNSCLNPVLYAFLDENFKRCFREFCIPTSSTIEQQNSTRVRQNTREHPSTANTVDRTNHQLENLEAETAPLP
Chain of Sigma non-opioid intracellular receptor 1 (Q9R0C9 whole entry): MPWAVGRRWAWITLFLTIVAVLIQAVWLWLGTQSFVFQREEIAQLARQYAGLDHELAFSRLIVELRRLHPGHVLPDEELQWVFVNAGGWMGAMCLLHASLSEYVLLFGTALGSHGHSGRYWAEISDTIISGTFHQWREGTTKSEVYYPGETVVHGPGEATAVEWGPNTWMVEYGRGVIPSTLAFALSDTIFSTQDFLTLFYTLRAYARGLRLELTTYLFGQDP

What is called Ki is the equilibrium dissociation constant of an inhibitor or competing ligand from its target. As for `CC[C@]1(c2cccc(N=C=S)c2)OC[C@H]([C@@H]2CCCCN2)O1`, in assay [1], the Ki came to 94 nM. The compound also gave an Activity in assay [2] of 55%.

On to `C[C@]12N[C@H](Cc3cc(N=C=S)ccc31)c1ccccc12`, for which the inhibition constant Ki in assay [1] stood at 843 nM.

In assay [1], `S=C=Nc1cccc(C2(N3CCCCC3)CCCCC2)c1` yielded a Ki of 535 nM.

Consider `C[C@]12N[C@H](Cc3ccc(N=C=S)cc31)c1ccccc12` (stereo in doubt; (+)-8a) [listing 1 of 2 here], for which the Ki in assay [3] is above 100000 nM; in assay [1], 37 nM; in assay [4], 4810 nM; in assay [5], above 100000 nM; in [6], 6950 nM; in [7], 37 nM. The Ki is 132 nM in [8] and above 100000 nM in [9].

As for `C[C@]12N[C@H](Cc3ccc(N=C=S)cc31)c1ccccc12` (stereo in doubt; (+)-8a) [listing 2 of 2 here], the Activity is 56% in [2], 50% in assay [10] and 53% in assay [11].

In turn, `C[C@]12N[C@H](Cc3ccc(N=C=S)cc31)c1ccccc12` (stereo in doubt; (-)-8a) returned a Ki in [1] of 838 nM. That is a sub-micromolar value.

As for `C[C@]12N[C@H](Cc3ccccc31)c1ccccc12` [DIZOCILPINE], the Ki in assay [3] is above 100000 nM; in [5] it was above 100000 nM; in assay [6], 40900 nM; in [12], above 100000 nM.

These data come from ChEMBL document CHEMBL1127070, “Synthesis and binding properties of MK-801 isothiocyanates; (+)-3-isothiocyanato-5-methyl-10,11-dihydro-5H-dibenzo[a,d]cyclohepten- 5,10-imine hydrochloride: a new, potent and selective electrophilic affinity ligand for the NMDA receptor-coupled phencyclidine binding site” (J Med Chem, 1993).
